The structures appear in SMILES notation.

The nature of data set [1]: Partition coefficient (logP). Format: physicochemical. The settings on record: octanol/water. The procedure, abridged:
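Shake-flask octanol/water partition: compound diluted from ethanolic stock to 20 μmol/L in octanol-saturated sodium phosphate buffer (10 mmol/L, pH 7.4). Absorbance read before and after shaking 2 h at 21 °C with buffer-saturated 1-octanol (buffer:octanol volume ratio f), phases split by centrifugation. P = (Ao − Ax)/Ax × f. Read at 520 nm (pseudoisocyanines) or 565 nm (isocyanines); SEM, n = 4.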

The subject of another data set is CAKI-1. Kind of data set: Tested for the inhibition of extraneuronal [3H]norepinephrine uptake in Caki-1 cells. The data set is classed as functional, cell-based. Conditions: Homo sapiens, CAKI-1, 15 min. The procedure, abridged:
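Human renal carcinoma Caki-1 monolayers expressing extraneuronal noradrenaline transport. Preincubated 20 min at 37 °C in HEPES buffer pH 7.4 with U-0521 and pargyline (10 μmol/L each) and ascorbate 1 mmol/L, then incubated 15 min at 37 °C with 100 nmol/L [3H]noradrenaline. Inhibitor present throughout. Cells rinsed ice-cold, read by scintillation. Specific uptake is the fraction sensitive to 100 μmol/L O-methylisoprenaline. IC50 from Hill fit, geometric mean with 95% confidence limits.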

The next data set has as its system PC-12. Kind of data set: Tested for the inhibition of neuronal type of noradrenaline uptake in clonal PC12 cells. Format: functional, cell-based. Conditions: Rattus norvegicus.

Consider `CN1C=C/C(=C/c2ccc3ccccc3[n+]2C)c2ccccc21`, for which the logP (in general, the decadic logarithm of the partition coefficient of the neutral form, usually between octanol and water) in data set [1] came out at 0.81. Moreover, the IC50 (as a rule, the point on the concentration scale where inhibition reaches its midpoint) in the data set with CAKI-1 is 100 nM.

As for `CC[n+]1c(Cc2ccc3ccccc3[n+]2CC)ccc2ccccc21`, in data set [1], the logP turned out to be 0.65. Besides, the IC50 came out at 3000 nM in the data set on PC-12 and 12 nM with CAKI-1.

Molecule `C[n+]1c(Cc2ccc3ccccc3[n+]2C)ccc2ccccc21` returned a logP in data set [1] of 0.34. For the same molecule, it took 94 nM to reach half-maximal inhibition with CAKI-1 (IC50).

In data set [1], `CCN1/C(=C\c2cc[n+](CC)c3ccccc23)C=Cc2ccccc21` showed a logP of 0.86. The molecule also gave an IC50 with CAKI-1 of 29 nM.

In data set [1], `CC[n+]1c(Cc2ccc3ccccc3[n+]2C(C)C)ccc2ccccc21` gave a logP of 0.84. In the data set on CAKI-1, this molecule came in with an IC50 of 13 nM.

Take `CC(C)[n+]1ccc(/C=C2/C=Cc3ccccc3N2C)c2ccccc21`: in data set [1], the logP turned out to be 0.92. In addition, the IC50 with CAKI-1 was determined as 51 nM.

As for `CC(C)N1/C(=C\c2cc[n+](C(C)C)c3ccccc23)C=Cc2ccccc21` [DISPROCYNIUM24], the logP in data set [1] came out at 1.16. The IC50 in the data set on CAKI-1 turned out to be 14 nM.

These data come from ChEMBL document CHEMBL1126571, “Isocyanines and pseudoisocyanines as a novel class of potent noradrenaline transport inhibitors: synthesis, detection, and biological activity” (J Med Chem, 1993).
